Results published in ChEMBL document CHEMBL2062452, “Identification of Simple Compounds with Microtubule-Binding Activity That Inhibit Cancer Cell Growth with High Potency” (ACS Med Chem Lett, 2011).
Activity calls are given as the source filed them. The rule behind the calls is not given here.

Tests used:
Tubulin (Sus scrofa) = Tubulin (Sus scrofa) (UniProt P02554+P02550); experiment: Inhibition of pig brain tubulin polymerization at 5 uM measured every min for 60 mins by spectrophotometry
In short: (§1)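 Purified porcine brain tubulin self-polymerized into microtubules in buffer, and polymerization was followed as the rise in light scattering at 340 nm.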

HT-1080 [1] = details: Homo sapiens, 100 nM
HT-1080 [2] = experiment: Growth inhibition of human HT1080 cells after 24 hrs by alamar blue assay; assay type: functional, cell-based; details: HT-1080, 24 h
[3] = Growth inhibition of human BJeLR cells after 24 hrs by alamar blue assay; assay type: functional, cell-based
MCF-10A = experiment: Growth inhibition of human MCF10A cells after 24 hrs by alamar blue assay; assay type: functional, cell-based
HT-1080 [4] = experiment: Inhibition of microtubule polymerization in human HT1080 cells at 272 nM for 4 hrs by immunocytochemistry analysis; assay type: cell-based
In short: (§2)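 HT-1080 cells were treated, then immunofluorescence-stained for microtubules and scored for loss of the hairlike network. Colchicine- and vinblastine-treated cells served as controls.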

HT-1080 [5] = experiment: Induction of apoptosis in human HT1080 cells assessed as caspase activation after 24 to 48 hrs; assay type: functional, cell-based
HT-1080 [6] = experiment: Induction of cell death in human HT1080 cells assessed as viability at 0.1 to 10000 nM after 24 hrs in the presence of caspase inhibitor Boc-D-fmk; assay type: functional, cell-based
HT-1080 [7] = experiment: Induction of cell death in human HT1080 cells assessed as viability at 0.1 to 10000 nM after 24 hrs in the presence of caspase inhibitor zVAD-fmk; assay type: functional, cell-based
HT-1080 [8] = experiment: Induction of apoptosis in human HT1080 cells assessed as caspase activation at 0.33 to 2729 nM; assay type: functional, cell-based; details: TDE = time-dependent effect
HT-1080 [9] = experiment: Induction of cell death in human HT1080 cells in presence of calcium channel inhibitor Co2+; assay type: functional, cell-based
HT-1080 [10] = experiment: Inhibition of microtubule polymerization in human HT1080 cells at 50 nM for 4 hrs by immunocytochemistry analysis; assay type: cell-based
Sus scrofa = species: Sus scrofa; experiment: Stabilization of pig brain microtubule at 5 uM measured every min for 60 mins by spectrophotometry; in short: as §1
HT-1080 [11] = experiment: Inhibition of microtubule polymerization in human HT1080 cells at 250 nM for 4 hrs by immunocytochemistry analysis; assay type: cell-based; in short: as §2
HT-1080 [12] = experiment: Induction of apoptosis in human HT1080 cells assessed as caspase activation at 0.81 to 6006 nM; assay type: functional, cell-based; details: TDE = time-dependent effect
HT-1080 [13] = experiment: Induction of apoptosis in human HT1080 cells assessed as caspase activation at 0.33 to 2714 nM; assay type: functional, cell-based; details: TDE = time-dependent effect

Chain of Tubulin (Sus scrofa) (P02550 whole entry, looked up): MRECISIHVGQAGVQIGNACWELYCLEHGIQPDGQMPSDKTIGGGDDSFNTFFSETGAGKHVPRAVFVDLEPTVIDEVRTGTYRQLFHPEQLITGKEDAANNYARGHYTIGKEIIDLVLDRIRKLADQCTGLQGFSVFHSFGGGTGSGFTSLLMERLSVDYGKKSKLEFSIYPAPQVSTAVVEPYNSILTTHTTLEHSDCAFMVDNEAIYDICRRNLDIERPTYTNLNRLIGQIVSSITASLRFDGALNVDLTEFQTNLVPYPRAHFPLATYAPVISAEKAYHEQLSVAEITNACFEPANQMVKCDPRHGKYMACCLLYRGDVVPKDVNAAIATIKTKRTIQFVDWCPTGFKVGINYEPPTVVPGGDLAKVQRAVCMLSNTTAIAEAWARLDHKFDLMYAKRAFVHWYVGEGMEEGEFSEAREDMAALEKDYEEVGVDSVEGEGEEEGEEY
Chain of Tubulin (Sus scrofa) (P02554 whole entry, looked up): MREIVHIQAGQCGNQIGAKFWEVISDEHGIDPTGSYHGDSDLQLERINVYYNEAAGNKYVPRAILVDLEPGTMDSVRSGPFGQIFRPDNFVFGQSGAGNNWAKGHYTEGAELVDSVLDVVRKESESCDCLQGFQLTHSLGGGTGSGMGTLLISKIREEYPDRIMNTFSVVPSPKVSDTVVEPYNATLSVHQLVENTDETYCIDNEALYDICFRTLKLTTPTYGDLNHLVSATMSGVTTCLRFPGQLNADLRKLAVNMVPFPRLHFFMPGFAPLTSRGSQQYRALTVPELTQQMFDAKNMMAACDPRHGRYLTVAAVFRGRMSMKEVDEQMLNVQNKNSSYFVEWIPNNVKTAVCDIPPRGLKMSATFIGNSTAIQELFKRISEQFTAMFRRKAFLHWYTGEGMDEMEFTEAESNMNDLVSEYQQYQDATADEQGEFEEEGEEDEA

SMILES | inhibition (Tubulin (Sus scrofa)) | EC50 (HT-1080 [2]) [nM] | EC50 [3] [nM] | EC50 (MCF-10A) [nM] | inhibition (HT-1080 [4]) | Activity (HT-1080 [5]) | Activity (HT-1080 [6]) | Activity (HT-1080 [7]) | Activity (HT-1080 [9]) | Activity (Sus scrofa) | other results
CC[C@]1(O)C[C@@H]2CN(CCc3c([nH]c4ccccc34)[C@@](C(=O)OC)(c3cc4c(cc3OC)N(C)[C@H]3[C@@](O)(C(=O)OC)[C@H](OC(C)=O)[C@]5(CC)C=CCN6CC[C@]43[C@@H]65)C2)C1 | Active |  |  |  |  |  |  |  |  |  | inhibition (HT-1080 [1]): Active
CCOc1ccc(C2=Nn3c(nnc3-c3ccccc3OC)SC2)cc1 |  | < 100 | < 100 | < 100 | Active | Dose-dependent effect | Active | Active | Active |  | Activity (HT-1080 [8]): tde
COc1cc2c(c(OC)c1OC)-c1ccc(OC)c(=O)cc1[C@@H](NC(C)=O)CC2 |  |  |  |  |  |  |  |  |  |  | inhibition (HT-1080 [10]): Active
CC(=O)O[C@H]1C(=O)[C@@]2(C)[C@H]([C@H](OC(=O)c3ccccc3)[C@]3(O)C[C@H](OC(=O)[C@H](O)[C@@H](NC(=O)c4ccccc4)c4ccccc4)C(C)=C1C3(C)C)[C@]1(OC(C)=O)CO[C@@H]1C[C@@H]2O |  |  |  |  |  |  |  |  |  | Active | 
COc1ccccc1N1CCN(C(=O)c2cc(=O)c3cc(C)cc(C)c3o2)CC1 |  | < 100 | < 100 | < 100 |  | Dose-dependent effect | Active | Active | Active | Active | inhibition (HT-1080 [11]): inactive; Activity (HT-1080 [12]): tde
O=S(=O)(c1ccc(-c2cnc(C3CC3)o2)cc1)N1CCCc2ccccc21 | Active | < 100 | < 100 | < 100 | Active | Dose-dependent effect | Active | Active | Active |  | Activity (HT-1080 [13]): tde
